Data set [1] is described as follows: folding enthalpy; higher = less favourable; fluorescence melt of hairpins on a sequencing array, two-state fit. The following applies: sodium 0.088 M. The method, boiled down: (§1)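 To match UV melts, fitted temperatures were raised by 9.35 °C. These fits were bootstrapped two-state models that gave melting temperature and folding enthalpy, combined by inverse variance over four replicates. The input was normalised Cy3 fluorescence of library hairpins with annealed Cy3 and quencher oligos on a sequenced MiSeq flow cell, imaged in 50 mM Na-HEPES pH 8.0, 25 mM NaCl in 2.5 °C steps up to 60 °C.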

Data set [2] is described as follows: melting temperature; fluorescence melt of hairpins on a sequencing array, two-state fit, raised by 9.35 °C to match UV melts. The following applies: sodium 0.088 M. The method, boiled down: as §1

Folding enthalpy and Tm data for 37 sequences are collected here from the array DNA melting data of Ke et al. (doi:10.1101/2024.01.08.574731).

For the sequence GCTGCGCGAAAGCGGGGC ((..(((....)))..)), the folding enthalpy in data set [1] is -26.9 kcal/mol. In data set [2], the Tm was found to be 63.1 °C.

As to GCTGCGCGAAAGCGTCGC ((..(((....)))..)), the folding enthalpy in data set [1] was -15.2 kcal/mol. The Tm in data set [2] is 51.4 °C.

For GCTGCGCGAAAGCTAAGC (((..((....))..))), in data set [1], the folding enthalpy is -23.4 kcal/mol. Also, in data set [2], the Tm was found to be 44 °C.

Take GCTGCGCGAAAGCTCCGC ((.(.((....)).).)): in data set [1], the folding enthalpy is -12.3 kcal/mol. In data set [2], the Tm is 38.5 °C.

Regarding GCTGCGGGAAACCGCAAC (.(((((....))))).), in data set [1], the folding enthalpy was -11.4 kcal/mol. In addition, in data set [2], the Tm was 45.9 °C.

On to GCTGCGGGAAACCGTGGC ((..(((....)))..)), for which the folding enthalpy in data set [1] is -35.3 kcal/mol. Also, the Tm in data set [2] worked out at 52.6 °C.

Turning to GCTGCTCCGAAAGGAAGC (((..(((....)))))), the folding enthalpy in data set [1] is -14.1 kcal/mol. Besides, the Tm in data set [2] was determined as 47 °C.

Turning to GCTGCTCGAAAGAGAGC (((.(((....)))))), the folding enthalpy in data set [1] is -20.5 kcal/mol. Moreover, the Tm in data set [2] is 48 °C.

With GCTGCTGGAAACAGCGGC ((.((((....)))).)), the folding enthalpy in data set [1] is -45.2 kcal/mol. The Tm in data set [2] came out at 65.8 °C.

As for GCTGCTGGAAACAGTAGC (((.(((....))).))), the folding enthalpy in data set [1] is -43.1 kcal/mol. Moreover, the Tm in data set [2] was found to be 54.3 °C.

For the sequence GCTGGACGAAAGTCGAGC (((.(((....))).))), in data set [1], the folding enthalpy was -44.2 kcal/mol. Besides, the Tm in data set [2] was determined as 56.2 °C.

Regarding GCTGGAGAAATCCAGC ((((((....)))))), the folding enthalpy in data set [1] is -35.9 kcal/mol. The Tm in data set [2] turned out to be 62.9 °C.

For the sequence GCTGGAGGAAACTCTAGC (((.(((....))).))), in data set [1], the folding enthalpy was -40.4 kcal/mol. Also, in data set [2], the Tm worked out at 48.4 °C.

As to GCTGGAGGAAACTTCGGC ((.(.((....)).).)), in data set [1], the folding enthalpy was -29.6 kcal/mol. Moreover, the Tm in data set [2] is 37.2 °C.

Regarding GCTGGCGAAAGCCCCAGC ((((((....)))..))), the folding enthalpy in data set [1] is -14.8 kcal/mol. For the same sequence, the Tm in data set [2] was found to be 43.5 °C.

Take GCTGGCGAAAGCCCGAGC ((((((....)))..))): the folding enthalpy in data set [1] is -14.3 kcal/mol. Besides, the Tm in data set [2] is 45.4 °C.

On to GCTGGCGAAAGCCGGAGC ((((((....)))..))), for which the folding enthalpy in data set [1] was -11.4 kcal/mol. Besides, in data set [2], the Tm is 56.4 °C.

GCTGGCGGAAACGTCGGC ((.(.((....)).).)): in data set [1], the folding enthalpy was -38.7 kcal/mol. Besides, the Tm in data set [2] came to 53.1 °C.

For GCTGGGCGAAAGCAAAGC (((..((....))..))), in data set [1], the folding enthalpy was -20.9 kcal/mol. Moreover, the Tm in data set [2] stood at 54.1 °C.

As to GCTGGGCGAAAGCCAGC (((.(((....)))))), the folding enthalpy in data set [1] was -22.4 kcal/mol. Further, in data set [2], the Tm was found to be 68.5 °C.

GCTGGGCGAAAGCCTCGC ((..(((....)))..)): the folding enthalpy in data set [1] is -14.9 kcal/mol. The Tm in data set [2] came out at 44.6 °C.

With GCTGGGCGAAAGCGCTGC ((.(.((....)).).)), the folding enthalpy in data set [1] is -31.7 kcal/mol. In addition, the Tm in data set [2] is 60 °C.

As to GCTGGGCGAAAGCGGAGC (((..((....))..))), in data set [1], the folding enthalpy was -17.2 kcal/mol. Moreover, the Tm in data set [2] was found to be 44.1 °C.

On to GCTGGGCGAAAGCTCTGC ((.(.((....)).).)), for which the folding enthalpy in data set [1] was -22.3 kcal/mol. In addition, the Tm in data set [2] amounted to 53.1 °C.

With GCTGGGGGAAACCCCAAC (.(((((....))))).), in data set [1], the folding enthalpy is -13.2 kcal/mol. Moreover, the Tm in data set [2] came out at 38.5 °C.

In the case of GCTGGGGGAAACCCCGGC ((.((((....)))).)), in data set [1], the folding enthalpy was -33.8 kcal/mol. For the same sequence, the Tm in data set [2] amounted to 65.5 °C.

As for GCTGGGGGAAACCCTAGC (((.(((....))).))), in data set [1], the folding enthalpy was -36.2 kcal/mol. In addition, in data set [2], the Tm turned out to be 53.2 °C.

With GCTGGGGGAAACTCCGGC ((.((.(....).)).)), the folding enthalpy in data set [1] is -31.1 kcal/mol. Moreover, the Tm in data set [2] came to 47.1 °C.

With GCTGGTGGAAACACCAAC (.(((((....))))).), the folding enthalpy in data set [1] is -14.4 kcal/mol. The Tm in data set [2] worked out at 41.3 °C.

GCTGGTGGAAACACTAGC (((.(((....))).))): the folding enthalpy in data set [1] is -40.8 kcal/mol. In addition, the Tm in data set [2] came to 51.3 °C.

Consider GCTGGTGGAAACATCGGC ((.(.((....)).).)), for which the folding enthalpy in data set [1] was -30.4 kcal/mol. In addition, the Tm in data set [2] came out at 43 °C.

Take GCTGTACGAAAGTAAAGC (((.(((....))).))): the folding enthalpy in data set [1] is -30.2 kcal/mol. Also, in data set [2], the Tm turned out to be 49.6 °C.

Regarding GCTGTACGAAAGTATAGC (((.(((....))).))), the folding enthalpy in data set [1] is -39.6 kcal/mol. Also, the Tm in data set [2] came to 54 °C.

Take GCTGTCCGAAAGGAGAGC (((.(((....))).))): in data set [1], the folding enthalpy is -34 kcal/mol. The Tm in data set [2] is 57 °C.

On to GCTGTCCGAAAGGATAGC (((.(((....))).))), for which, in data set [1], the folding enthalpy is -39.6 kcal/mol. For the same sequence, the Tm in data set [2] is 59.3 °C.

Take GCTGTCGAAAGACACAGC ((((((....)))..))): in data set [1], the folding enthalpy was -14.7 kcal/mol. The Tm in data set [2] is 48.3 °C.

In the case of GCTGTCGAAAGACAGAGC ((((((....)))..))), the folding enthalpy in data set [1] was -13.6 kcal/mol. The Tm in data set [2] came to 54.8 °C.
